{"data": "Measured values gathered from unrelated publications", "organism": "Severe acute respiratory syndrome coronavirus 2", "note": "Lines come from different studies, so protocols differ. pIC50: −log10 of the molar value."}
{"SMILES": "CCCCCOc1ccc(-c2ccc(-c3ccc(C(=O)N[C@H]4C[C@@H](O)[C@@H](O)NC(=O)[C@@H]5[C@@H](O)[C@@H](C)CN5C(=O)[C@H]([C@@H](C)O)NC(=O)[C@H]([C@H](O)[C@@H](O)c5ccc(O)cc5)NC(=O)[C@@H]5C[C@@H](O)CN5C(=O)[C@H]([C@@H](C)O)NC4=O)cc3)cc2)cc1", "assay": "viral replication, inhibitor", "test system": "Vero", "conditions": "24 h", "measurement": "IC50", "value": "5.4 µg/mL"}
{"SMILES": "O=c1c(O[C@@H]2O[C@H](CO)[C@@H](O)[C@H](O)[C@H]2O)c(-c2ccc(O)c(O)c2)oc2cc(O)cc(O)c12", "assay": "viral replication, inhibitor", "test system": "Huh-7", "measurement": "pIC50", "value": "< 5.70"}
{"SMILES": "COc1ccc2c(c1)[C@]13CCCC[C@@H]1[C@H](C2)N(C)CC3", "assay": "viral replication, inhibitor", "test system": "A549-ACE2", "measurement": "pIC50", "value": 5.38}
{"SMILES": "COc1ccc2c(O[C@@H]3C[C@H]4C(=O)N[C@]5(C(=O)NS(=O)(=O)C6CC6)C[C@H]5/C=C\\CCCCN(C)C(=O)[C@@H]4C3)cc(-c3nc(C(C)C)cs3)nc2c1C", "assay": "viral replication", "test system": "HEK-293T", "measurement": "pIC50", "value": 5.64}
{"SMILES": "CCOP(=O)(OCC)N1C/C(=C\\c2ccc(Br)cc2)C(=O)C2(C1)C(c1ccc(Br)cc1)CN(C)C21C(=O)Nc2ccccc21 (stereo not drawn)", "assay": "viral replication, inhibitor", "test system": "Vero C1008", "conditions": "72 h", "measurement": "pIC50", "value": 5.05}
{"SMILES": "CCN(CC)CCS(=O)(=O)[C@@H]1CCN2C(=O)c3coc(n3)CC(=O)C[C@H](O)/C=C(C)/C=C/CNC(=O)/C=C/[C@@H](C)[C@@H](C(C)C)OC(=O)[C@@H]12", "assay": "viral replication, inhibitor", "test system": "Huh-7", "measurement": "pIC50", "value": "< 5.70"}
{"SMILES": "CC(CN1c2ccccc2Sc2ccccc21)N(C)C (stereo not drawn)", "assay": "viral replication, inhibitor", "test system": "A549-ACE2", "measurement": "pIC50", "value": 6.24}
{"SMILES": "CCCC(CCC)C(=O)O", "assay": "viral replication, inhibitor", "test system": "Huh-7", "measurement": "pIC50", "value": "< 5.70"}
{"SMILES": "CC(C)C(=O)OCC(=O)[C@@]12O[C@H](C3CCCCC3)O[C@@H]1C[C@H]1[C@@H]3CCC4=CC(=O)C=C[C@]4(C)[C@H]3[C@@H](O)C[C@@]12C", "assay": "viral replication", "test system": "VeroE6/TMPRSS2", "measurement": "pIC50", "value": 5.10}
{"SMILES": "C[C@@H](O)[C@H]1C(=O)N2C(C(=O)O)=C(S[C@@H]3CN[C@H](C(=O)N(C)C)C3)[C@H](C)[C@H]12", "assay": "viral replication, inhibitor", "test system": "Huh-7", "measurement": "pIC50", "value": "< 5.70"}
{"SMILES": "NC(=O)c1nc(F)c[nH]c1=O", "assay": "viral replication, inhibitor", "test system": "Vero C1008", "measurement": "pIC50", "value": "< 4.00"}
{"SMILES": "O=C(Nc1ccc([N+](=O)[O-])cc1Cl)c1cc(Cl)ccc1O", "assay": "viral replication, inhibitor", "test system": "Huh-7", "measurement": "pIC50", "value": 6.85}
{"SMILES": "CCN(CC)CCCC(C)Nc1c2ccc(Cl)cc2nc2ccc(OC)cc12 (stereo not drawn)", "assay": "viral replication", "test system": "Calu-3", "measurement": "pIC50", "value": "< 4.30"}
{"SMILES": "CCN(CC)CCOc1ccc(C(O)(Cc2ccc(Cl)cc2)c2ccc(C)cc2)cc1 (stereo not drawn)", "assay": "viral replication, inhibitor", "test system": "A549-ACE2", "measurement": "pIC50", "value": 6.44}
{"SMILES": "CCCCc1oc2ccc(NS(C)(=O)=O)cc2c1C(=O)c1ccc(OCCCN(CCCC)CCCC)cc1", "assay": "viral replication, inhibitor", "test system": "Vero C1008", "measurement": "pIC50", "value": 5.82}
{"SMILES": "Cc1ccc(NC(=O)c2c(N)nc(S[C@@H]3O[C@H](CO)[C@H](O)[C@H](O)[C@H]3O)[nH]c2=S)cc1", "assay": "viral replication", "test system": "Vero C1008", "conditions": "72 h", "measurement": "pIC50", "value": 4.47}
{"SMILES": "CN(C)CCC=C1c2ccccc2CCc2ccccc21", "assay": "viral replication, inhibitor", "test system": "A549-ACE2", "measurement": "pIC50", "value": 6.06}
{"SMILES": "C=C[C@@H]1C[C@]1(NC(=O)[C@@H]1C[C@@H](Oc2ncc(OC)c3ccc(Cl)cc23)CN1C(=O)[C@@H](NC(=O)OC(C)(C)C)C(C)(C)C)C(=O)NS(=O)(=O)C1CC1", "assay": "viral replication", "test system": "HEK-293T", "measurement": "pIC50", "value": 4.32}
{"SMILES": "COc1cc2c(cc1OC)C(=O)C(CC1CCN(Cc3ccccc3)CC1)C2 (stereo not drawn)", "assay": "viral replication, inhibitor", "test system": "A549-ACE2", "measurement": "pIC50", "value": 5.11}
{"SMILES": "Clc1ccc(C(Cn2ccnc2)OCc2ccsc2Cl)c(Cl)c1 (stereo not drawn)", "assay": "viral replication, inhibitor", "test system": "Calu-3", "conditions": "40 h", "measurement": "pIC50", "value": 5.61}
{"SMILES": "CCc1nc(C(N)=O)c(Nc2ccc(N3CCC(N4CCN(C)CC4)CC3)c(OC)c2)nc1NC1CCOCC1", "assay": "viral replication, inhibitor", "test system": "Huh-7", "measurement": "pIC50", "value": 6.59}
{"SMILES": "CCSc1ccc2c(c1)N(CCCN1CCN(C)CC1)c1ccccc1S2", "assay": "viral replication, inhibitor", "test system": "Vero C1008", "measurement": "pIC50", "value": 5.15}
{"SMILES": "COC(=O)Nc1nc2ccc(C(=O)c3ccccc3)cc2[nH]1", "assay": "viral replication, inhibitor", "test system": "Vero C1008", "measurement": "pIC50", "value": "5.92 to 6.60"}
{"SMILES": "CC(C)(C)[C@]1(O)CCN2C[C@H]3c4ccccc4CCc4cccc(c43)[C@@H]2C1", "assay": "viral replication", "test system": "Vero C1008", "measurement": "pIC50", "value": 5.21}
{"SMILES": "COc1ccc(NC(=O)c2c(N)nc(S[C@@H]3O[C@H](COC(C)=O)[C@@H](OC(C)=O)[C@H](OC(C)=O)[C@H]3OC(C)=O)[nH]c2=S)cc1", "assay": "viral replication", "test system": "Vero C1008", "conditions": "72 h", "measurement": "pIC50", "value": 3.77}
{"SMILES": "CCC(CC)COC(=O)[C@H](C)N[P@](=O)(OC[C@H]1O[C@@](C#N)(c2ccc3c(N)ncnn23)[C@H](O)[C@@H]1O)Oc1ccccc1", "assay": "viral replication, inhibitor", "test system": "Calu-3", "conditions": "40 h", "measurement": "pIC50", "value": 6.41}
{"SMILES": "Nc1nc(S)[nH]c(=S)c1C(=O)Nc1ccc(Cl)cc1", "assay": "viral replication", "test system": "Vero C1008", "conditions": "72 h", "measurement": "pIC50", "value": 3.54}
{"SMILES": "CC[C@H](C)[C@H]1C(=O)N2CCC[C@H]2C(=O)O[C@H](C(C)(C)C)C[C@@H](C)C[C@H](O)[C@H](C)C2=N[C@@H](CCC(=O)N[C@@H](Cc3ccc(OC)cc3)C(=O)N(C)[C@@H](C)C(=O)N1C)CS2", "assay": "viral replication, inhibitor", "test system": "Vero C1008", "measurement": "pIC50", "value": 6.77}
{"SMILES": "CCCCc1oc2ccc(NS(C)(=O)=O)cc2c1C(=O)c1ccc(OCCCN(CCCC)CCCC)cc1", "assay": "viral replication, inhibitor", "test system": "Calu-3", "conditions": "40 h", "measurement": "pIC50", "value": 5.53}
{"SMILES": "CC(C)N1CCN(c2ccc(OCC3COC(Cn4cncn4)(c4ccc(Cl)cc4Cl)O3)cc2)CC1 (stereo not drawn)", "assay": "viral replication, inhibitor", "test system": "Vero C1008", "measurement": "pIC50", "value": 4.92}
{"SMILES": "Nc1nc(S[C@@H]2O[C@H](CO)[C@@H](O)[C@H](O)[C@H]2O)[nH]c(=S)c1C(=O)Nc1ccc(Cl)cc1", "assay": "viral replication", "test system": "Vero C1008", "conditions": "72 h", "measurement": "pIC50", "value": 4.34}
{"SMILES": "CC(Nc1nc(N2CCNCC2)nc2ccccc12)c1ccccc1N (stereo not drawn)", "assay": "viral entry, inhibitor", "conditions": "pseudovirus", "measurement": "pIC50", "value": 4.45}
{"SMILES": "CCCCCCCCC=CCCCCCCCC(=O)NCCO", "assay": "viral replication, inhibitor", "test system": "Huh-7", "measurement": "pIC50", "value": "< 5.70"}
{"SMILES": "COc1cccc2c1C(=O)c1c(O)c3c(c(O)c1C2=O)C[C@@](O)(C(C)=O)C[C@@H]3O[C@H]1C[C@H](N)[C@H](O)[C@H](C)O1", "assay": "viral replication, inhibitor", "test system": "Calu-3", "conditions": "40 h", "measurement": "pIC50", "value": 5.91}
{"SMILES": "CCCCCCCCCC(=O)N[C@@H](Cc1c[nH]c2ccccc12)C(=O)N[C@H](CC(N)=O)C(=O)N[C@@H](CC(=O)O)C(=O)N[C@@H]1C(=O)NCC(=O)N[C@@H](CCCN)C(=O)N[C@@H](CC(=O)O)C(=O)N[C@H](C)C(=O)N[C@@H](CC(=O)O)C(=O)NCC(=O)N[C@H](CO)C(=O)N[C@@H]([C@H](C)CC(=O)O)C(=O)N[C@@H](CC(=O)c2ccccc2N)C(=O)O[C@@H]1C", "assay": "viral replication, inhibitor", "test system": "Vero", "conditions": "24 h", "measurement": "IC50", "value": "> 0.4 µg/mL"}
{"SMILES": "Cc1cccc(C)c1OCC(=O)N[C@@H](Cc1ccccc1)[C@@H](O)C[C@H](Cc1ccccc1)NC(=O)[C@H](C(C)C)N1CCCNC1=O", "assay": "viral replication, inhibitor", "test system": "Vero C1008", "measurement": "pIC50", "value": "4.92 to 5.11"}
{"SMILES": "COc1cc2c(cc1OC)CN(CCc1ccc(NC(=O)c3cccc4c(=O)c5cccc(OC)c5[nH]c34)cc1)CC2", "assay": "viral replication", "test system": "Vero C1008", "measurement": "pIC50", "value": 6.24}
{"SMILES": "CC(C)CCCCCCCCC[C@@H]1CC(=O)N[C@@H](CCC(=O)O)C(=O)N[C@@H](CC(C)C)C(=O)N[C@H](CC(C)C)C(=O)N[C@@H](C(C)C)C(=O)N[C@@H](CC(=O)O)C(=O)N[C@H](CC(C)C)C(=O)N[C@@H](CC(C)C)C(=O)O1", "assay": "viral replication, inhibitor", "test system": "Vero", "conditions": "24 h", "measurement": "IC50", "value": "> 0.4 µg/mL"}
{"SMILES": "O=C1NCN(c2ccccc2)C12CCN(CCCC(c1ccc(F)cc1)c1ccc(F)cc1)CC2", "assay": "viral replication, inhibitor", "test system": "Vero C1008", "measurement": "pIC50", "value": 5.50}
{"SMILES": "COc1cccc2c1CCCC2CCCN1CCN(C2CCCCC2)CC1 (stereo not drawn)", "assay": "viral replication, inhibitor", "test system": "A549-ACE2", "measurement": "pIC50", "value": 6.39}
{"SMILES": "CCN(CC)CCCC(C)Nc1ccnc2cc(Cl)ccc12 (stereo not drawn)", "assay": "viral replication, inhibitor", "test system": "Vero C1008", "measurement": "pIC50", "value": 5.86}
{"SMILES": "CCC(CC)COC(=O)[C@H](C)N[P@](=O)(OC[C@H]1O[C@@](C#N)(c2ccc3c(N)ncnn23)[C@H](O)[C@@H]1O)Oc1ccccc1", "assay": "plaque formation, inhibitor", "test system": "Vero C1008", "measurement": "pIC50", "value": 6.72}
{"SMILES": "OC(c1cc(C(F)(F)F)nc2c(C(F)(F)F)cccc12)C1CCCCN1 (stereo not drawn)", "assay": "viral replication, inhibitor", "test system": "Vero C1008", "measurement": "pIC50", "value": 5.15}
{"SMILES": "CC(=O)OC[C@H]1O[C@@H](Sc2nc(N)c(C(=O)Nc3ccccc3)c(=S)[nH]2)[C@H](OC(C)=O)[C@@H](OC(C)=O)[C@@H]1OC(C)=O", "assay": "viral replication", "test system": "Vero C1008", "conditions": "72 h", "measurement": "pIC50", "value": 3.90}
{"SMILES": "CCOC(=O)N1CCC(=C2c3ccc(Cl)cc3CCc3cccnc32)CC1", "assay": "viral replication, inhibitor", "test system": "Huh-7", "measurement": "pIC50", "value": "< 5.70"}
{"SMILES": "C=C1C(=O)[C@@]23[C@H](O)C[C@@H]4C(C)(C)C(=O)CC[C@@]4(C)[C@@H]2CC[C@@H]1[C@H]3O", "assay": "viral replication, inhibitor", "test system": "Calu-3", "conditions": "40 h", "measurement": "pIC50", "value": 5.54}
{"SMILES": "Nc1nc(S[C@@H]2O[C@H](CO)[C@H](O)[C@H](O)[C@H]2O)[nH]c(=S)c1C(=O)Nc1ccccc1", "assay": "viral replication", "test system": "Vero C1008", "conditions": "72 h", "measurement": "pIC50", "value": 4.73}
{"SMILES": "CN(C)CCCN1c2ccccc2Sc2ccc(Cl)cc21", "assay": "viral replication, inhibitor", "test system": "Vero C1008", "measurement": "pIC50", "value": 5.50}
